Test results as given in the EternaBench riboswitch data.

Test system: MS2 coat protein
Assay: apparent Kd, MS2 coat protein; higher = weaker binding; RNA-MaP array
How it was run: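 The designed RNAs, transcribed from sequenced DNA templates on an Illumina sequencing chip, were incubated with fluorescently labeled MS2 coat protein at room temperature. Protein ranged from 1.5 nM to 3 μM, with 0.8–1.5 h incubation at the lowest and 10–20 min at the highest concentrations, in Tris-HCl pH 7.5 buffer with KCl, MgCl2, BSA, DTT, tRNA and Tween20, with or without input ligand. The median of per-cluster binding-curve fits gives the apparent Kd, and designs measured on fewer than 10 clusters were excluded.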

[1] = designed as: ON switch for flavin mononucleotide, no ligand
[2] = ligand present: flavin mononucleotide, designed as: ON switch for flavin mononucleotide
[3] = designed as: OFF switch for flavin mononucleotide, no ligand
[4] = ligand present: flavin mononucleotide, designed as: OFF switch for flavin mononucleotide
[5] = designed as: OFF switch for theophylline, no ligand
[6] = ligand present: theophylline, designed as: OFF switch for theophylline
[7] = designed as: ON switch for tryptophan, no ligand
[8] = ligand present: tryptophan, designed as: ON switch for tryptophan

| Sequence | apparent Kd [1] [nM] | apparent Kd [2] [nM] | apparent Kd [3] [nM] | apparent Kd [4] [nM] | further results |
| --- | --- | --- | --- | --- | --- |
| UUGAGAGGACAGAAGGUUGGGCUCUUGAUCUACGCGCGCGACAUGAGGAUCACCCAUGUGCUUCCAAAGGAUAUGUCACUCGCA | 138 | 44.8 |  |  |  |
| GCUGCUCAUCAAAACUGGACAUGAGGAUCACCCAUGUCUUUGCAGGAUAUUGAUCGUCAGUACAUCAAGAAGGGCACGCGGCAA | 12.9 | 9.89 |  |  |  |
| UGACUGGUCGGAGGAUAUGGCAACACGUUUUCGCCAGAAGGCCGACAUGAGGAUCACCCAUGUGGGACACUAGGGCGACUUCCU |  |  | 166 | 35.8 |  |
| CUUAUGAUCGAGGAUAUCACAAAUGGGCAGCGUUGAGAAGGCGACACAUGAGGAUCACCCAUGUAAUCAACAGU |  |  | 18.4 | 15.9 |  |
| UAUGGCAACUUAGGAUAUCAAUGCAUCGAUUAUUGAGAAGGAAGAAACAUGAGGAUCACCCAUGUCUCUACAGGGAUAAGGACC |  |  | 7.38 | 7.98 |  |
| AUCAUGAUUUUAGGAUAUAUGACGUUAUACAAUGGACAUGAGGAUCACCCAUGUAGUCGCGCUCUAUAGAAGGAAAGCUCAGUU |  |  | 44.1 | 36.5 |  |
| CAAUGACCCAAGGAUAUCUGCAGACGCGAGCCCAGAGAAGGUGGGACAUGAGGAUCACCCAUGUUCUCGUGUGA |  |  | 37 | 73.1 |  |
| CAAACAUUAUCAGGAUAUGUGCAAGAUCCGACAUGAGGAUCACCCAUGUUGCGGCAUCUCGGUUGACAGAAGGGAUCAUCGCCU | 11.2 | 10.1 |  |  |  |
| GCGACUCUCGUGAAGCGACAUGAGGAUCACCCAUGUAACACUAGAAGGAGGCACGAUACGAUGUCCUAGGAUAUAGACACGGCU |  |  | 27.8 | 26.4 |  |
| AGAAGCUAAUCCGGCUCAUACAUGAGGAUCACCCAUGUUUUCAGAAGGGAGUCCGUCGCACCGACUCAGGAUAUGAUUCAAGAA | 15.6 | 21.8 |  |  |  |
| GCUACACAUGAGGAUCACCCAUGUCAGGUCACUGAAGGAUAUAUUACUUAAUCCUGGGUCAUAGAAGGUCAAUUGC | 31.4 | 21.9 |  |  |  |
| ACCCAGACAUGAGGAUCACCCAUGUAAAUAGAGUACAUCAGGAGAAGGUUCAAAGGGCCUACCCGAAAGGAUAUCCUCGGCGUA | 30.8 | 25.7 |  |  |  |
| AUCACUGUGAAAGAUACCAGCGCCCUACCUAUCUUCUGUUACAUGAGGAUCACCCAUGUUCGCCCUUGGCAGCUUGAGAUGGAUC |  |  |  |  | apparent Kd [5]: 49 nM; apparent Kd [6]: 70.6 nM |
| GUACCACUCAAGAAGGACCUAGUUCACUAACCUGUGACAUGAGGAUCACCCAUGUGGCUAUUGCGGUAGGAUAUUGAAGACCGG | 157 | 69.1 |  |  |  |
| UUCAUCAACACAGGAUAUUCCGUCACAUGAGGAUCACCCAUGUAGCGCGUAGAUUACGGGCUUUCGAAGAAGGGUGUAAAGUCC | 54.2 | 43.3 |  |  |  |
| GCACGGCUAGAGAAGGGAAGGUGGAAGAGAUGUGAGGGACAUGAGGAUCACCCAUGUCUUACGAUUCAGGAUAUCUGAGAGGCU |  |  | 10.2 | 10.3 |  |
| CCGUACCCGGAGAAGGAAGUCGUUGGAUGGCCAACAUGAGGAUCACCCAUGUGAUUUCAACUUACUUAGGAUAUCCAAAAUGAG | 58.4 | 24.1 |  |  |  |
| AGUACCAAUGAGGAUACCAGAGUGCGACGCCGAAACCUUGACAUGAGGAUCACCCAUGUACUCCCUUGGCAGCCUGUACUUGCCA |  |  |  |  | apparent Kd [5]: 35.9 nM; apparent Kd [6]: 82.6 nM |
| GGACAUGAGGAUCACCCAUGUGGGAUCCACUACGGUCACGCUAGAAGGGAUGUGGGUGGCCGAUAUCAGGAUAUAGCAGUUUAG |  |  | 381 | 189 |  |
| UCGUGCAGAUAGGAUAUAUAGUCACUGUCGUCUAUAGAAGGAUCUACAUGAGGAUCACCCAUGUAAUGUGAGUC |  |  | 132 | 30.6 |  |
| GAGGUAACGUAGAAGGCGAGGGCAAUACCUGUUCGAGGAUAUACUAUUAGACAUGAGGAUCACCCAUGUGGAGAUUGAUCGUCA |  |  | 241 | 339 |  |
| UGAGUGAAGGAGAAGGGUCUUCAGGAAAUACGGAAAUAACAUGAGGAUCACCCAUGUUCAAGCAGACAGGAUAUCCAAUGUUGG | 18.8 | 14.6 |  |  |  |
| UCGAACGGGCAAGGAUAUCGAAGAUCCAAAAUUCGAGAAGGUGCAUGUGAUCGUCCGGUGUCACAUGAGGAUCACCCAUGUCAA |  |  | 354 | 179 |  |
| AUAUGUUGAGGAUAUACAUGAGGAUCACCCAUGUAAUAUGAACGGAAUGAUUUAAGGAGUAGAAGGCAACACCA |  |  | 12.8 | 24.4 |  |
| CGUUCAGUCCAGCGGUUACAUGAGGAUCACCCAUGUUUAGAGAGAAGGGUUGGCACCAGGAUGUAACAGGAUAUCUCGCUUACG | 171 | 71.5 |  |  |  |
| UGGUCGCAGUGAGGAUAUCCAGUCUAGGCACACGGAGAAGGCACGCGACAUGAGGAUCACCCAUGUAGACGAUAUGCUCCAGGU |  |  | 22.1 | 31.3 |  |
| AGUUACAUGAGGAUCACCCAUGUCCGGUUGCGAGGACCGGUACGGCCGCCACUCGGGUACAUCCCAGAAAAUACUGAAUGCCUGC |  |  |  |  | apparent Kd [7]: 55.4 nM; apparent Kd [8]: 51 nM |

| Sequence | apparent Kd [1] [nM] | apparent Kd [2] [nM] | apparent Kd [3] [nM] | apparent Kd [4] [nM] | further results |
| --- | --- | --- | --- | --- | --- |
| GUCAUGUUAGGAUAUACACGUACCCGCCGACAGCCAGCAAUGUAGAAGGAACAUGAGGAUCACCCAUGUCGUGG |  |  | 15.2 | 31.5 |  |
| UCGGUAUAUACAGGAUAUGGUCAAUACAUGAGGAUCACCCAUGUUAGAGCGGCAAAUAGGAUCUUCCAGAAGGGUACUUGCUUA |  |  | 14.8 | 11.5 |  |
| UAGAAUACAGGAUAUACAGCGAGAAAUCAUAUAAUAUACACACAUGAGGAUCACCCAUGUAGAAGGGAAUAAGG |  |  | 24.9 | 24 |  |
| CCUCGUAAUGAGGAUAUUAGGAAUUCUGGUCCAUAAGAAGGCAUGACAUGAGGAUCACCCAUGUAGCGGAUGGG |  |  | 102 | 145 |  |
| GGGCCCUUCUCAUAGGAUAUACUUUAUACCACAUGAGGAUCACCCAUGUAAACAUAAUUAAGAAAGUAGAAGGAUGACGAAAAUCG | 10.4 | 8.98 |  |  |  |
| UCGUCAUUGAACAGCACAUGAGGAUCACCCAUGUUUAGAUCUAGAAGGCCUUUCUCGAAGACCCAGGAGGAUAUAGUGAAGUGG |  |  | 21.8 | 18.7 |  |
| CCGCUUGCAGGAUAUACAUGAGGAUCACCCAUGUUAAGAGAACAGUAACAAAGCAUUUGUAGAAGGGCAAUACG |  |  | 9.81 | 9.19 |  |
| UUGCUCUCUUCGGCCGCCACUACACGCGAGUUGACGACUGGCGGACAUGAGGAUCACCCAUGUCAUAGGACCGGGAAUCACGCUG |  |  |  |  | apparent Kd [7]: 13.4 nM; apparent Kd [8]: 13.8 nM |
| ACAUCUUGUACGGCCGCCACUAACAGAUUCAGCGUCGGAGCCAACUACAUGAGGAUCACCCAUGUUAGGACCGGGUACUGUCCAC |  |  |  |  | apparent Kd (designed as: OFF switch for tryptophan, no ligand): 17.7 nM; apparent Kd (ligand present: tryptophan, designed as: OFF switch for tryptophan): 34.9 nM |
| GGUUUACAUGAGGAUCACCCAUGUCCUGACAUGAGUUAGAAACAGGAUAUGGCGCAAGAAAAUGUCCAGAAGGGUUCAUAGCAA | 238 | 70.2 |  |  |  |
| CGUACAGUCGAAGGAUAUUCGCGGGAGUUUGCCGAAGAAGGUCGCUAGUAGGGUGACAUGCUGUGACAUGAGGAUCACCCAUGU |  |  | 165 | 239 |  |
| UGUGGAACGGAAGGAUAUGGUCACCGAUGGUCUCCAGAAGGUCCGGGUGACCGAACAAUACAUGAGGAUCACCCAUGUAGCAAA |  |  | 7 | 6.84 |  |
| AUAGCAUGAGUAGGAUAUUUUGAGCGUUGUGCAAAAGAAGGACUGACCGUGAUUAUAAUAUACAUGAGGAUCACCCAUGUUACA |  |  | 9.42 | 8.03 |  |
| GACAUGAGGAUCACCCAUGUGAAGCAUGGUGGGCGCUCGUCCUAGGAUAUCUGCAAGUAGCUAGGAGAGAAGGAGGUAGCCAAA |  |  | 76.3 | 57.6 |  |
| AAUGACAUGAGGAUCACCCAUGUCCAUCUAAGCUCGGGUCUGCAGGAUAUUCCCGUGGGAUUAGGGAAGAAGGGCAGUGAUUGU | 14 | 7.02 |  |  |  |
| ACAUGAGGAUCACCCAUGUCUCGGGUGCCGGUUUUUACCUAGAGAAGGUGCGCAACGCUGUCACGCAAGGAUAUCUCACGAACA |  |  | 231 | 184 |  |
| AGGAGACGCAAGGAGGAUAUUCAUAUGGUAACAUGAGGAUCACCCAUGUAGUUCUAGUUGGGACUGAAGAAGGCCUUGCUAGCGCA | 21.7 | 11.3 |  |  |  |
| UAUUUGUUGAAGAAGGAGCGUACAUGAGGAUCACCCAUGUCCAACGUCUACGCGGGUUAUGUUAGCUAGGAUAUUCCGAAAUGG |  |  | 28.3 | 22.1 |  |
| CACUGACAUGAGGAUCACCCAUGUAUGCUCGACCAAGGAUAUUGAUCAGACAAGCAUACGCAAGAAGGUGGUGAGA | 222 | 105 |  |  |  |
| UAUCUUGAUAGAGGAUAUGAUAUUAAAGAAUAAUCAGAAGGCUAGUCAGAUCUUCUACAUGAGGAUCACCCAUGUUCGCGAACC |  |  | 211 | 208 |  |
| UGCAGAGAUUGAGGAUAUGUAGUCGAACAUGAGGAUCACCCAUGUUUGGUCCUUCUACACACGGCACAGAAGGCAAGAAAGAGC |  |  | 15.1 | 24.3 |  |
| CUCUCGCAAGGAUAUACACAGUGGAAUAUCAUAAGGUGAACACAUGAGGAUCACCCAUGUAGAAGGUGCAUAAG |  |  |  | 38.5 |  |
| UCGGAAAAGAAAGGAUAUCGCAUGGAUUGUUGUCGAGAAGGUUCAAAUCGACAUGAGGAUCACCCAUGUCGAGUCCAUACUCCU | 76 | 53.7 |  |  |  |
| GCAACAUGUUCAGGAUAUACGCUACAAACUCGUGUAGAAGGGAAGGAUACAAUUACAUGAGGAUCACCCAUGUGUUAUCCGAUU | 23.7 | 20.8 |  |  |  |
| CUCAGGCUGCGAGGAUAUCCGUCGAAUCAAACAGGAGAAGGCGCAUACAUGAGGAUCACCCAUGUGCUGACUUGUCCGUGAAUC |  |  | 5.46 | 6.37 |  |
| CGUUAGCAGUAGAAGGUAGCCGGCAGGUCAGGGCGACCACAUGAGGAUCACCCAUGUCUAUGUUCUAAGGAUAUACUGACCCAA |  |  | 5.2 | 5.59 |  |
| GACGAGUGCGAGUCACAUGAGGAUCACCCAUGUAACCAUGGGCAGGAUAUCUACCAGUUACUUUCAGAGAAGGGCCAACGAACU | 419 | 108 |  |  |  |
